One assay deals with SCaBER. The assay can be described thus: Antiproliferative activity against human SCaBER cells assessed as cell growth inhibition incubated for 6 days by celltiter-glo assay. It is filed as functional. Particulars: 144 h, time 6 day. For orientation: ATP-based viability assays read luminescence as a measure of living cells.
The next assay relates to Maver1. Description: Induction of apoptosis in human MAVER-1 cells assessed as early apoptotic cells incubated for 6 days by annexin-V/FITC propidium iodide staining based flow cytometry analysis. It is filed as functional, cell-based. Particulars: dose <= 5000.0 nM, time 6.0 day. Background: A flow cytometer gives signals particle by particle.
In assay [1] the test system is Z-138. The assay can be described thus: Antitumor activity against human Z138 cells xenografted in mouse at 25 to 50 mg/kg, po BID measured at 14 to 21 days. It is filed as functional, organism-based. Particulars: dose lower […], dose upper 50.0 mg/kg, time 14-21 day.
Assay [2] relates to Z-138. Description: Antitumor activity against human Z138 cells xenografted in mouse assessed as reduction in tumor volume at 50 to 100 mg/kg, po BID measured for 10 days. It is filed as functional, organism-based. Particulars: dose 50-100 mg/kg, time 10.0 day.
Assay [3] relates to Z-138. Description: Antitumor activity against human Z138 cells xenografted in po dosed mouse measured for 21 days. It is filed as functional, organism-based. Particulars: dose lower […], dose upper 200.0 mg/kg, time 21.0 day. In general terms: A xenograft is tissue or cells of one species grown in another, often human tumour cells in immunodeficient mice.
Assay [4] relates to Z-138. The assay can be described thus: In vivo inhibition of PRMT5 in human Z138 cells xenografted in mouse assessed as increase in CDKN1 expression at 100 mg/kg, po BID measured for 7 days. It is filed as functional, organism-based. Particulars: time 7.0 day.
A further assay concerns FaDu. Description: Antiproliferative activity against human FaDu cells assessed as cell growth inhibition incubated for 10 days. It is filed as functional. Particulars: 240 h, time 10 day. In short, it runs like this:
(§1)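 Outsourced panel run in 384-well plates. Cells were grown in RPMI-1640/10% FBS or a special medium at 37°C, 5% CO2. Compound was added 24 h after seeding as a 10-point, 3.16-fold series in 0.1% DMSO. Medium was refreshed and cells re-dosed at 168 h, with a time-zero plate kept. At 240 h cells were fixed, nuclei stained and imaged. gIC50 is growth midway between untreated and time zero, from a 4-parameter fit.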

For the next assay, the system named is Ramos. Description: Antiproliferative activity against human Ramos cells assessed as cell growth inhibition incubated for 10 days. It is filed as functional. Particulars: 240 h, time 10 day.
For a further assay, the system named is SW1783. The assay can be described thus: Antiproliferative activity against human SW1783 cells assessed as cell growth inhibition incubated for 10 days. It is filed as functional. Particulars: SW1783, 240 h, time 10 day.
The next assay has as its system SW872. Description: Antiproliferative activity against human SW872 cells assessed as cell growth inhibition incubated for 10 days. Particulars: SW872, 240 h, time 10 day. It is filed as functional.
A further assay deals with BV-173. The assay can be described thus: Antiproliferative activity against human BV-173 cells assessed as cell growth inhibition incubated for 10 days. It is filed as functional. Particulars: BV-173, 240 h, time 10 day. In short, it runs like this: (§2)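 Cells kept in RPMI-1640 with 10% FBS, 2 mM L-alanyl-L-glutamine and 1 mM Na pyruvate (or a special medium) at 37°C, 5% CO2. Compound added 24 h after seeding, 10 concentrations in 3.16-fold dilution, 0.1% DMSO final. Medium replaced and cells re-dosed at 168 h; 240 h incubation. Nuclei fixed, dye-stained and imaged. gIC50 = growth midway between untreated and time-zero cell counts, from a 4-parameter fit.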

The next assay has as its system SK-UT-1. Description: Antiproliferative activity against human SK-UT-1 cells assessed as cell growth inhibition incubated for 10 days. It is filed as functional. Particulars: SK-UT-1, 240 h, time 10 day.
The subject of another assay is DMS-53. Description: Antiproliferative activity against human DMS-53 cells assessed as cell growth inhibition incubated for 10 days. It is filed as functional. Particulars: DMS-53, 240 h, time 10 day. In short, it runs like this: as §1
For the next assay, the system named is Detroit 562. Description: Antiproliferative activity against human Detroit 562 cells assessed as cell growth inhibition incubated for 10 days. It is filed as functional. Particulars: Detroit 562, 240 h, time 10 day. The procedure, abridged: as §1
In the next assay the test system is A-375. Description: Antiproliferative activity against human A-375 cells assessed as cell growth inhibition incubated for 10 days. It is filed as functional. Particulars: A-375, 240 h, time 10 day. In short, it runs like this: as §2
For a further assay, the system named is A-427. Description: Antiproliferative activity against human A-427 cells assessed as cell growth inhibition incubated for 10 days. Particulars: A-427, 240 h, time 10 day. It is filed as functional. The procedure, abridged: as §2
Another assay deals with ES-2. Description: Antiproliferative activity against human ES2 cells assessed as cell growth inhibition incubated for 10 days. It is filed as functional. Particulars: ES-2, 240 h, time 10 day. The procedure, abridged:
as §1

Assay [5] addresses Protein arginine N-methyltransferase 5 (Homo sapiens) (UniProt O14744). Description: Inhibition of PRMT5 in human Z138 cells assessed as MDM4 splicing at 8 to 1000 nM incubated for 3 days by RT-PCR analysis. It is filed as cell-based. Particulars: dose 8-1000 nM, time 3.0 day.
Another assay concerns CFPAC-1. Description: Antiproliferative activity against human CFPAC-1 cells assessed as cell growth inhibition incubated for 10 days. It is filed as functional. Particulars: CFPAC-1, 240 h, time 10 day. In short, it runs like this: as §2
Another assay relates to WI-38. Description: Antiproliferative activity against human WI-38 cells assessed as cell growth inhibition incubated for 10 days. It is filed as functional. Particulars: WI-38, 240 h, time 10 day.
A further assay deals with LS-1034. Description: Antiproliferative activity against human LS1034 cells assessed as cell growth inhibition incubated for 10 days. It is filed as functional. Particulars: LS-1034, 240 h, time 10 day.
The subject of another assay is CAKI-1. The assay can be described thus: Antiproliferative activity against human CAKI-1 cells assessed as cell growth inhibition incubated for 10 days. It is filed as functional. Particulars: CAKI-1, 240 h, time 10 day. In short, it runs like this: as §2
Another assay relates to SW-403. Description: Antiproliferative activity against human SW403 cells assessed as cell growth inhibition incubated for 10 days. It is filed as functional. Particulars: SW-403, 240 h, time 10 day.
The test system of the next assay is SK-N-AS. Description: Antiproliferative activity against human SK-N-AS cells assessed as cell growth inhibition incubated for 10 days. Particulars: 240 h, time 10 day. It is filed as functional.
In a further assay the test system is A498. Description: Antiproliferative activity against human A498 cells assessed as cell growth inhibition incubated for 10 days. It is filed as functional. Particulars: A498, 240 h, time 10 day. In short, it runs like this:
as §2

The target in assay [6] is Protein arginine N-methyltransferase 5 (Homo sapiens) (UniProt O14744). The assay can be described thus: Inhibition of PRMT5 in human Z138 cells expressing full length MDM4 at 1 to 100000 nM incubated for 3 to 6 days. It is filed as cell-based. Particulars: dose 1-100000 nM, time 3-6 day.
Protein arginine N-methyltransferase 5 (Homo sapiens), sequence (O14744 whole entry): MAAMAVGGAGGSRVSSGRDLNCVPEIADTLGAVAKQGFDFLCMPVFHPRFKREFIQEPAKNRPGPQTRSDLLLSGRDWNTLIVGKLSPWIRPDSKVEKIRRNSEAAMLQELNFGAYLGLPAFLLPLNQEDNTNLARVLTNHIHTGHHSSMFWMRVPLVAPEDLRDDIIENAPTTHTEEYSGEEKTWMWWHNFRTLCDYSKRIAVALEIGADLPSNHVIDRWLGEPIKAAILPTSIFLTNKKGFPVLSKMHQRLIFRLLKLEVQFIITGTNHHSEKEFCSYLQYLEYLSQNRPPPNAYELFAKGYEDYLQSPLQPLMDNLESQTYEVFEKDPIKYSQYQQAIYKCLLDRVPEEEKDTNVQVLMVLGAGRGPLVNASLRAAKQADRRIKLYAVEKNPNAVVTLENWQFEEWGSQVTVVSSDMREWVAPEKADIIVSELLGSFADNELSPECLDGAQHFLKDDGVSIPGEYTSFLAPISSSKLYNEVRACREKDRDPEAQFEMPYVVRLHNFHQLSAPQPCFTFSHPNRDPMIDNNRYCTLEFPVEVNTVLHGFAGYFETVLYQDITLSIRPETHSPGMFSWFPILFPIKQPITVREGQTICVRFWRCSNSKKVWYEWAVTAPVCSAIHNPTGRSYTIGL
In a further assay the test system is DK-MG. The assay can be described thus: Antiproliferative activity against human DK-MG cells assessed as cell growth inhibition incubated for 10 days. It is filed as functional. Particulars: 240 h, time 10 day. In short, it runs like this:
as §1

Assay [7] is described as follows: Antiproliferative activity against human RKOAS451 cells assessed as cell growth inhibition incubated for 10 days. It is filed as functional. Particulars: RKOAS451, 240 h, time 10 day.
The test system of another assay is RL95-2. Description: Antiproliferative activity against human RL95-2 cells assessed as cell growth inhibition incubated for 10 days. Particulars: RL95-2, 240 h, time 10 day. It is filed as functional.
The test system of another assay is NCI-H747. The assay can be described thus: Antiproliferative activity against human NCI-H747 cells assessed as cell growth inhibition incubated for 10 days. It is filed as functional. Particulars: NCI-H747, 240 h, time 10 day.
The next assay concerns Calu-1. The assay can be described thus: Antiproliferative activity against human Calu-1 cells assessed as cell growth inhibition incubated for 10 days. It is filed as functional. Particulars: Calu-1, 240 h, time 10 day. The procedure, abridged: as §1
The next assay relates to J-RT3-T3-5. Description: Antiproliferative activity against human J-RT3-T3-5 cells assessed as cell growth inhibition incubated for 10 days. It is filed as functional. Particulars: J-RT3-T3-5, 240 h, time 10 day. The procedure, abridged:
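Eurofins-panel 10-day assay in 384-well plates. Cells grown in RPMI-1640 with 10% FBS, 2 mM L-alanyl-L-glutamine and 1mM Na pyruvate, or a special medium, at 37°C in 5% CO₂. Compound added 24 h after seeding, 10-point 3.16-fold series in 0.1% DMSO. Medium replaced and compound re-dosed at 168 h. Nuclei fixed and stained after 240 h, then imaged to give a relative cell count. gIC50 is the concentration giving growth midway between untreated and time-zero counts, from a 4-parameter fit.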

SMILES strings stand for the structures. Active and inactive are the calls of the source. No cut-off for these calls is given here.

With `CC(=O)N1CCC(Nc2cc(C(=O)NC[C@H](O)CN3CCc4ccccc4C3)ncn2)CC1` [PEMRAMETOSTAT], the GI50 (in general, the concentration giving 50% growth inhibition) in the assay with SCaBER was determined as 198 nM. The Activity result in the assay on Maver1 and in the assay on Z-138 [3] was “Dose-Dependent Effect” throughout. Moreover, the result in the assay with Z-138 [1] was inactive. For the same compound, the result in the assay on Z-138 [2] was Active. Moreover, the inhibition result in the assay on Z-138 [4] is “Active”.

On to `O=C(NC[C@H](O)CN1CCc2ccccc2C1)c1ccnc(NC2CCC2)c1`, for which the GI50 with FaDu came to 15.4 nM; in the assay on Ramos it was 546 nM; with SW1783, 389 nM; in the assay on SW872, 54 nM; in the assay with BV-173, 10.6 nM; in the assay with SK-UT-1, 42.1 nM. Also, the GI50 in the assay with DMS-53 stood at 106 nM; in the assay with Detroit 562 it was 104 nM; in the assay on A-375, 79.6 nM; with A-427 it was 130 nM; with ES-2, 106 nM; in the assay with CFPAC-1, 52.3 nM. The GI50 in the assay on WI-38 came to 18.5 nM; in the assay with LS-1034 it was 172 nM; in the assay with CAKI-1 it was 68.8 nM; in the assay on SW-403 it was 153 nM; with SK-N-AS, 31.9 nM; in the assay on A498 it was 50.7 nM. For the same compound, the GI50 in the assay with DK-MG was determined as 89.5 nM; in [7], 113 nM; in the assay with RL95-2, 218 nM; in the assay on NCI-H747 it was 2580 nM; with Calu-1, 3050 nM; with J-RT3-T3-5, 43.2 nM. Moreover, the inhibition result in assay [5] is “Active”. Further, the inhibition result in assay [6] was “inactive”.

The record behind these values is ChEMBL document CHEMBL5653630, “Activation of the p53-MDM4 regulatory axis defines the anti-tumour response to PRMT5 inhibition through its role in regulating cellular splicing” (Sci Rep, 2018).
